This is an account of results in ChEMBL document CHEMBL1146453, “Insecticidal sesquiterpene pyridine alkaloids from Maytenus chiapensis” (J Nat Prod, 2004).

SMILES strings stand for the structures. Values after ≈ are worked out from the molar mass of the structure shown. Active and inactive are the calls of the source. The rule behind the calls is not given here.

A short description of data set [1]: Cytotoxicity against Spodoptera frugiperda Sf9 cells by MTT assay. The format is cell-based. As to conditions: read-out: LD50 (the source's name). A digest of the protocol:
(§1)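 Sf9 cells (S. frugiperda pupal ovarian tissue) and CHO cells were cultured and scored for viability by an adapted MTT colorimetric assay. LD50, the dose giving 50% viability, was calculated for active compounds.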
(Tetrazolium dyes change colour on reduction, which living cells bring about.)

The nature of data set [2]: Cytotoxicity against CHO cells by MTT assay. Format: cell-based, Cricetulus griseus. As to conditions: chinese hamster, read-out: LD50 (the source's name). The procedure, abridged:
as §1

Data set [3] has as its system Spodoptera littoralis. The data set is described as follows: Antifeedant activity against Spodoptera littoralis L6 larvae assessed as nutritional consumption relative to control. Format: functional. Also on record: concentration or dose not given beside the values. A digest of the protocol: (§2)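 Sixth-instar S. littoralis larvae reared on artificial diet at 22 ± 1 °C, >70% RH, 16:8 h L:D, dosed orally. Food consumption and biomass gain were recorded. Post-ingestive effects were tested by ANCOVA of biomass gain with food consumption as covariate.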

The next data set relates to Myzus persicae. The data set is described as follows: Antifeedant activity against Myzus persicae. Format: functional, organism-based. The procedure, abridged: (§3)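 Choice feeding test on sixth-instar S. littoralis larvae and apterous adult M. persicae. Larvae reared on artificial diet, aphids on bell pepper plants, both at 22 ± 1 °C, >70% RH, 16:8 h L:D. Read-out is percent feeding inhibition (larvae) or settling inhibition (aphids). Actives above 50% went to dose–response, with EC50 taken from linear regression of %FR or %SI on log dose.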

The test system of data set [4] is Spodoptera littoralis. The data set can be described thus: Antifeedant activity against Spodoptera littoralis L6 larvae treated orally. The format is functional, organism-based. The procedure, abridged: as §2
Data set [5] has as its system Spodoptera littoralis. The data set is described as follows: Antifeedant activity against Spodoptera littoralis L6 larvae. The format is functional, organism-based. A digest of the protocol:
as §3

The subject of data set [6] is Spodoptera littoralis. The data set can be described thus: Antifeedant activity against Spodoptera littoralis L6 larvae assessed as biomass gain relative to control. The format is functional. Also on record: concentration or dose not given beside the values. The procedure, abridged:
as §2

As to `CC(=O)OC[C@]12[C@H](OC(C)=O)[C@H](OC(C)=O)[C@@H]3[C@@H](OC(C)=O)[C@@]14O[C@@]3(C)COC(=O)c1cccnc1CCC(C)(O)C(=O)O[C@@H]([C@H](OC(=O)c1ccccc1)[C@@H]2OC(=O)c1ccccc1)[C@]4(C)O` (some centres not stated), the CC50 in data set [1] and in data set [2] was more than 100 µg/mL throughout. Further, the values for the Activity with Spodoptera littoralis [3] and in the data set on Spodoptera littoralis [6] were 87% and 96%, respectively. Further, the result in the data set with Myzus persicae and in the data set with Spodoptera littoralis [4] was inactive. In the data set with Spodoptera littoralis [5], this compound returned an EC50 of 3.9 ×10⁻² ug/cm2.

For the compound `CC(=O)OC[C@]12[C@H](OC(C)=O)[C@H](OC(C)=O)[C@@H]3[C@@H](OC(C)=O)[C@@]14O[C@@]3(C)COC(=O)c1cccnc1C(C)C(C)C(=O)O[C@@H]([C@H](O)[C@@H]2OC(C)=O)[C@]4(C)O` (some centres not stated), the CC50 in data set [1] was 57.5 µg/mL (≈ 75.3 µM); in data set [2], more than 100 µg/mL. For the same compound, the Activity in the data set on Spodoptera littoralis [3] is listed as 94%; in the data set on Spodoptera littoralis [6], 101%. Also, the result with Myzus persicae was inactive. The EC50 in the data set on Spodoptera littoralis [5] was more than 50 microg/cm2.

In the case of `CC(=O)OC[C@]12[C@H](OC(C)=O)C(=O)[C@@H]3[C@@H](OC(C)=O)[C@@]14O[C@@]3(C)COC(=O)c1cccnc1CCC(C)(O)C(=O)O[C@@H]([C@H](OC(=O)c1ccccc1)[C@@H]2OC(=O)c1ccccc1)[C@]4(C)O` (some centres not stated), the CC50 was 78.7 µg/mL (≈ 87.2 µM) in data set [1] and more than 100 µg/mL in data set [2]. Further, the values for the Activity with Spodoptera littoralis [3] and in the data set with Spodoptera littoralis [6] were 92% and 93%, respectively. Besides, the outcome in the data set with Myzus persicae and with Spodoptera littoralis [4] was inactive. Further, in the data set on Spodoptera littoralis [5], the EC50 is given as 6.6 ×10⁻² ug/cm2.

`CC(=O)OC[C@]12[C@H](OC(C)=O)C(=O)[C@@H]3[C@@H](OC(C)=O)[C@@]14O[C@@]3(C)COC(=O)c1cccnc1CCC(C)(O)C(=O)O[C@@H]([C@H](OC(=O)c1ccccc1)[C@@H]2OC(C)=O)[C@]4(C)O` (some centres not stated) [ALATAMINE]: the CC50 in data set [1] and in data set [2] was more than 100 µg/mL each time. For the same compound, the values for the Activity in the data set on Spodoptera littoralis [3] and with Spodoptera littoralis [6] were 117% and 118%, respectively. Further, the outcome in the data set with Myzus persicae and in the data set on Spodoptera littoralis [4] was inactive. In the data set with Spodoptera littoralis [5], this compound gave an EC50 of 5.2 ×10⁻³ ug/cm2.

In the case of `CC(=O)OC[C@]12[C@H](OC(C)=O)[C@H](OC(C)=O)[C@@H]3[C@@H](OC(C)=O)[C@@]14O[C@@]3(C)COC(=O)c1cccnc1CCC(C)(O)C(=O)O[C@@H]([C@H](OC(C)=O)[C@@H]2OC(C)=O)[C@]4(C)O` (some centres not stated) [ALATUSININE], the results for the CC50 in data set [1] and in data set [2] were 73.2 µg/mL (≈ 89.1 µM) and more than 100 µg/mL, respectively. The results for the Activity in the data set with Spodoptera littoralis [3] and with Spodoptera littoralis [6] were 125% and 111%, respectively. Besides, the result in the data set on Myzus persicae and with Spodoptera littoralis [4] was inactive. The compound further yielded an EC50 in the data set on Spodoptera littoralis [5] of 1.6 ×10⁻⁴ ug/cm2.

As to `CC(=O)OC[C@]12[C@H](OC(C)=O)[C@H](OC(C)=O)[C@@H]3[C@@H](OC(C)=O)[C@@]14O[C@@]3(C)COC(=O)c1cccnc1C(C)C(C)C(=O)O[C@@H]([C@H](O)[C@@H]2OC(=O)c1ccccc1)[C@]4(C)O` (some centres not stated) [EBENIFOLINE E I], the values for the CC50 in data set [1] and in data set [2] were 78.8 µg/mL (≈ 95.4 µM) and more than 100 µg/mL, respectively. For the same compound, the Activity with Spodoptera littoralis [3] stood at 81%; in the data set on Spodoptera littoralis [6], 83%. In addition, the outcome in the data set on Myzus persicae and with Spodoptera littoralis [4] was inactive. In the data set with Spodoptera littoralis [5], this compound came in with an EC50 of 0.72 microg/cm2.

With `CC(=O)OC[C@]12[C@H](OC(C)=O)[C@H](OC(C)=O)[C@@H]3[C@@H](OC(C)=O)[C@@]14O[C@@]3(C)COC(=O)c1cccnc1CCC(C)C(=O)O[C@@H]([C@H](OC(C)=O)[C@@H]2OC(C)=O)[C@]4(C)O` (some centres not stated) [EUONINE], the CC50 in data set [1] is 48.4 µg/mL (≈ 60 µM); in data set [2] it was more than 100 µg/mL. The Activity in the data set with Spodoptera littoralis [3] came out at 111%; in the data set with Spodoptera littoralis [6], 98%. For the same compound, the outcome with Myzus persicae and with Spodoptera littoralis [4] was inactive. In the data set with Spodoptera littoralis [5], this compound came in with an EC50 of 1.8 ×10⁻⁴ ug/cm2.

As for `CC(=O)OC[C@]12[C@H](OC(C)=O)[C@H](OC(C)=O)[C@@H]3[C@@H](OC(C)=O)[C@@]14O[C@@]3(C)COC(=O)c1cccnc1C(C)C(C)C(=O)O[C@@H]([C@H](OC(C)=O)[C@@H]2OC(C)=O)[C@]4(C)O` (some centres not stated) [EUONYMINE], the values for the CC50 in data set [1] and in data set [2] were 49.6 µg/mL (≈ 61.6 µM) and more than 100 µg/mL, respectively. Also, the results for the Activity with Spodoptera littoralis [3] and with Spodoptera littoralis [6] were 102% and 105%, respectively. Further, the outcome in the data set on Myzus persicae was inactive. In addition, in the data set with Spodoptera littoralis [5], the EC50 was more than 50 microg/cm2.

For the compound `CC(=O)OC[C@]12[C@H](OC(C)=O)[C@H](OC(C)=O)[C@@H]3[C@@H](OC(C)=O)[C@@]14O[C@@]3(C)COC(=O)c1cccnc1C(C)C(C)C(=O)O[C@@H]([C@H](OC(C)=O)[C@@H]2OC(=O)c1ccccc1)[C@]4(C)O` (some centres not stated) [MAYTEINE], the CC50 in data set [1] and in data set [2] was more than 100 µg/mL throughout. Further, the Activity in the data set with Spodoptera littoralis [3] was 146%; with Spodoptera littoralis [6], 112%. Besides, the outcome in the data set with Myzus persicae was inactive. For the same compound, the EC50 in the data set on Spodoptera littoralis [5] is more than 50 microg/cm2.

As to `CC(=O)OC[C@]12[C@H](OC(C)=O)[C@H](OC(C)=O)[C@@H]3[C@@H](OC(C)=O)[C@@]14O[C@@]3(C)COC(=O)c1cccnc1CCC(C)(O)C(=O)O[C@@H]([C@H](OC(=O)c1ccccc1)[C@@H]2OC(C)=O)[C@]4(C)O` (some centres not stated) [WILFORDINE], the CC50 in data set [1] was 86.2 µg/mL (≈ 97.6 µM); in data set [2] it was more than 100 µg/mL. Besides, the Activity turned out to be 109% in the data set on Spodoptera littoralis [3] and 93% in the data set on Spodoptera littoralis [6]. Besides, the outcome with Myzus persicae and in the data set on Spodoptera littoralis [4] was inactive. The EC50 in the data set on Spodoptera littoralis [5] is listed as 2.3 ×10⁻⁴ ug/cm2.
